Measured values from ChEMBL document CHEMBL4052793, “Synthesis and Biological Evaluation of Paclitaxel and Camptothecin Prodrugs on the Basis of 2-Nitroimidazole” (ACS Med Chem Lett, 2017).

What was measured:
Mus musculus = species: Mus musculus; test: Drug degradation in mouse plasma assessed as compound half life at 10 uM by HPLC method
HT-29 [1] = test: Cytotoxicity against human HT-29 cells assessed as growth reduction under normoxic condition after 72 hrs by MTT assay; format: functional, cell-based; conditions: HT-29, 72 h
Summary of the method: (§1)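 H460 lung and HT29 colon carcinoma cells exposed to a range of compound concentrations for 72 h, either in air (normoxic) or under hypoxia (94% N2, 5% CO2, 1% O2). Viability/proliferation read by MTT; IC50 for proliferation inhibition.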

NCI-H460 [2] = test: Cytotoxicity against human NCI-H460 cells assessed as growth reduction under normoxic condition after 72 hrs by MTT assay; format: functional, cell-based; conditions: NCI-H460, 72 h
Summary of the method: as §1

[3] = Drug degradation in human plasma assessed as compound half life at 10 uM by HPLC method; format: ADME, cell-free
Summary of the method: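 Incubated in human plasma in vitro; remaining prodrug followed by HPLC over time and half-life derived.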

[4] = Half life in ABS buffer at 10 uM at pH 5.0 by HPLC method; format: physicochemical
[5] = Half life in PBS buffer at 10 uM at pH 7.4 by HPLC method; format: physicochemical
[6] = Prodrug conversion in Pd/C assessed as PTX formation at 1 mg after 2 hrs in presence of H2 by LC/MS method
Summary of the method: (§2)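 Chemical reduction over Pd/C under H2 in THF at 37 °C. Products were analysed to follow release of the parent drug.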

HT-29 [7] = test: Cytotoxicity against human HT-29 cells assessed as growth reduction under hypoxic condition after 72 hrs by MTT assay; format: functional, cell-based; conditions: HT-29, 72 h
Summary of the method: as §1

[8] = Selectivity ratio, IC50 for human H460 cells under normoxic condition to IC50 for human H460 cells under hypoxic condition; format: functional
[9] = Prodrug conversion in Pd/C assessed as 2-aminoimidazole intermediate of 2C-PTX formation at 1 mg after 2 hrs in presence of H2 by LC/MS method
Summary of the method: as §2

[10] = Prodrug conversion assessed as Escherichia coli nitroreductase mediated 2-aminoimidazole intermediate of 2C-PTX formation at 10 uM after 1 hr in presence of NADPH by HPLC method; format: ADME; conditions: isolated protein
Summary of the method: (§3)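 Prodrugs at 10 μM (1% DMSO) in PBS pH 7.4 incubated at 37 °C with E. coli nitroreductase (50 μg/mL) and NADPH (1 μmol/mL) for up to 1 h. Prodrug loss and active drug release tracked by HPLC.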

[11] = Prodrug conversion assessed as Escherichia coli nitroreductase mediated SN38 reduction by measuring half life at 10 uM in presence of NADPH by HPLC method; format: ADME; conditions: isolated protein
Summary of the method: as §3

[12] = Half life in PBS buffer at 10 uM at pH 6.5 by HPLC method; format: physicochemical
HT-29 [13] = test: Selectivity ratio, IC50 for human HT-29 cells under normoxic condition to IC50 for human HT29 cells under hypoxic condition; format: functional
NCI-H460 [14] = test: Cytotoxicity against human NCI-H460 cells assessed as growth reduction under hypoxic condition after 72 hrs by MTT assay; format: functional, cell-based; conditions: NCI-H460, 72 h
Summary of the method: as §1

[15] = Drug level in Pd/C using 1 mg 3C-SN38 assessed as compound formation in presence of H2 after 2 hrs by LC/MS method
Summary of the method: as §2

[16] = Drug level in Pd/C treated with 3C-PTX at 1 mg in presence of H2 after 2 hrs by LC/MS method
Summary of the method: as §2

[17] = Drug level in Pd/C treated with 2C-PTX at 1 mg in presence of H2 after 2 hrs by LC/MS method
Summary of the method: as §2

[18] = Prodrug conversion in Pd/C assessed as 2-aminoimidazole intermediate of 3C-SN38 formation at 1 mg after 2 hrs in presence of H2 by LC/MS method
Summary of the method: as §2

[19] = Prodrug conversion in Pd/C assessed as SN38 formation at 1 mg after 2 hrs in presence of H2 by LC/MS method
Summary of the method: as §2

[20] = Prodrug conversion in Pd/C assessed as 2-aminoimidazole intermediate of 3C-PTX formation at 1 mg after 2 hrs in presence of H2 by LC/MS method
Summary of the method: as §2

| half-life at 10 µM (Mus musculus) [h] | half-life at 10 µM [3] [h] | half-life at 10 µM [4] [h] | half-life at 10 µM [5] [h] | t1/2 [11] | half-life at 10 µM [12] [h] | Structure (SMILES) | IC50 (HT-29 [1]) [nM] | IC50 (NCI-H460 [2]) [nM] | Drug metabolism [6] | IC50 (HT-29 [7]) [nM] | Ratio IC50 [8] | Ratio IC50 (HT-29 [13]) | IC50 (NCI-H460 [14]) [nM] | further results |
| --- | --- | --- | --- | --- | --- | --- | --- | --- | --- | --- | --- | --- | --- | --- |
| 0.333 | 2 | 48 | 28 | <= 10 min | 24 | CC(=O)O[C@H]1C(=O)[C@@]2(C)[C@H]([C@H](OC(=O)c3ccccc3)[C@]3(O)C[C@H](OC(=O)[C@H](OC(=O)OCCn4ccnc4[N+](=O)[O-])[C@@H](NC(=O)c4ccccc4)c4ccccc4)C(C)=C1C3(C)C)[C@]1(OC(C)=O)CO[C@@H]1C[C@@H]2O | 140 | 9 | Metabolite detected | 45 | 1.5 | 3.11 | 6 | Drug metabolism [9]: Metabolite detected; Drug metabolism [10]: Metabolite_Notdetected |
| – | – | – | – | – | – | CCc1c2c(nc3ccc(O)cc13)-c1cc3c(c(=O)n1C2)COC(=O)[C@]3(O)CC [7-ETHYL-10-HYDROXYCAMPTOTHECIN] | 96 | – | – | 119 | 1.06 | 0.82 | 47 | Drug metabolism [15]: Metabolite detected |
| – | – | – | – | – | – | CC(=O)O[C@H]1C(=O)[C@@]2(C)[C@H]([C@H](OC(=O)c3ccccc3)[C@]3(O)C[C@H](OC(=O)[C@H](O)[C@@H](NC(=O)c4ccccc4)c4ccccc4)C(C)=C1C3(C)C)[C@]1(OC(C)=O)CO[C@@H]1C[C@@H]2O [PACLITAXEL] | 14 | – | – | 15 | – | – | – | Drug metabolism [16]: Metabolite detected; Drug metabolism [17]: Metabolite detected |
| 0.617 | 2 | 40 | > 48 | <= 10 min | > 48 | CCc1c2c(nc3ccc(O)cc13)-c1cc3c(c(=O)n1C2)COC(=O)[C@@]3(CC)OC(=O)OCCCn1ccnc1[N+](=O)[O-] | > 10000 | 201 | – | 6020 | 2.03 | >1.67 | 99 | Drug metabolism [18]: Metabolite detected; Drug metabolism [19]: Metabolite detected |
| 0.917 | 6 | > 48 | 36 | <= 10 min | 24 | CC(=O)O[C@H]1C(=O)[C@@]2(C)[C@H]([C@H](OC(=O)c3ccccc3)[C@]3(O)C[C@H](OC(=O)[C@H](OC(=O)OCCCn4ccnc4[N+](=O)[O-])[C@@H](NC(=O)c4ccccc4)c4ccccc4)C(C)=C1C3(C)C)[C@]1(OC(C)=O)CO[C@@H]1C[C@@H]2O | 290 | 21 | Metabolite detected | 159 | 1.17 | 1.82 | 18 | Drug metabolism [20]: Metabolite detected |
| 0.783 | 6 | > 48 | > 48 | 0.5 h | 41 | CCc1c2c(nc3ccc(O)cc13)-c1cc3c(c(=O)n1C2)COC(=O)[C@@]3(CC)OC(=O)OCCn1ccnc1[N+](=O)[O-] | > 10000 | 91 | – | 9560 | 1.44 | >1.05 | 63 | – |
